Results collected from several papers.
Lines come from different studies, so protocols differ.
Effect on: metabolic stability
Species: human

| SMILES | system | conditions | quantity | result |
| --- | --- | --- | --- | --- |
| NCCOCC(=O)N1CCCC(C(=O)NCc2nc(-c3ccc(-c4ccc(F)cc4)cc3)cs2)C1 (stereo not shown) | liver microsomes | – | scaled CLint | < 0.258 L/h/kg |
| Cc1[nH]c(C)c(S(=O)(=O)Nc2ccc(S(F)(F)(F)(F)F)c(Cl)c2)c1C(=O)N1CCC(F)(F)C1 | liver microsomes | – | microsomal CLint | 53.1 µL/min/mg |
| CC1(C)NC(=O)N(c2cc(Cl)c(F)c(C(F)(F)F)c2)C1=O | liver microsomes | – | microsomal CLint | < 7 µL/min/mg |
| C[C@]12CC[C@H]3[C@@H](CCC4=CC(=O)CC[C@@]43C)[C@@H]1CC[C@@H]2O | liver microsomes | pH 7.4 | scaled CLint | 7.5 L/h/kg |
| C[C@]12CC[C@H]3[C@@H](CCC4=CC(=O)CC[C@@]43C)[C@@H]1CC[C@@H]2O | liver microsomes | – | microsomal CLint | 63.9 µL/min/mg |
| O=C1CCC(N2Cc3c(ccc4c3OCC43CCN(Cc4ccccc4)CC3)C2=O)C(=O)N1 (stereo not shown) | liver microsomes | 1 µM | scaled CLint | 1.25 L/h/kg |
| CC1(C)NC(=O)N(c2ccc(F)c(C(F)(F)F)c2F)C1=O | liver microsomes | – | microsomal CLint | < 7 µL/min/mg |
| CC(C)CC(=O)OC[C@H]1O[C@@](C#N)(c2ccc3c(N)ncnn23)[C@H](O)[C@@H]1O | hepatocytes | – | hepatocyte CLint | > 318 µL/min/10⁶ cells |
| O=c1[nH]c2ccccc2n1C1CCN(CCCC(c2ccc(F)cc2)c2ccc(F)cc2)CC1 | liver microsomes | 100 ng/mL | microsomal CLint | 3.4 µL/min/mg |
| Cc1[nH]c(C)c(S(=O)(=O)Nc2ccc(S(F)(F)(F)(F)F)cc2)c1C(=O)N1CCC(F)(F)C1 | liver microsomes | – | microsomal CLint | 26 µL/min/mg |
